Results from ChEMBL document CHEMBL1123615, “1,3-Dialkyl-4-(iminoarylmethyl)-1H-pyrazol-5-ols. A series of novel potential antipsychotic agents” (J Med Chem, 1987).
pIC50: −log10 of the molar value.

Assays:
Mus musculus [1] = assay: Inhibition of locomotor activity (LMA) and motor coordination in mice by intraperitoneal administration.; format: functional; conditions: ip
Summary of the method: (§1)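 Mice scored for inhibition of spontaneous locomotor activity and for ataxia (impaired motor coordination). Nine mice per dose; ED50 derived from at least three doses.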

D(2) dopamine receptor = D(2) dopamine receptor (Rattus norvegicus, UniProt P61169); assay: In vitro binding affinity against Dopamine receptor D2 by displacement of [3H]haloperidol from rat striatal membranes.; format: cell membranes, Membrane
Mus musculus [2] = assay: Inhibition of ataxia in mice by intraperitoneal administration.; format: functional; conditions: ip; summary of the method: as §1
Rattus norvegicus [3] = assay: Inhibition of sidman avoidance in rats, activity expressed as ED50 mg/kg per orally.; format: functional; conditions: po
Summary of the method: (§2)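 Sidman avoidance in rats or squirrel monkeys with oral dosing; ED50 given in mg/kg.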

Rattus norvegicus [4] = assay: Effect on serum prolactin level, activity expressed as percent control at 23.7 mg/kg per orally.; format: functional; conditions: in the assay text read “27.0 mg/kg” for “23.7 mg/kg”
Summary of the method: (§3)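 Rats dosed orally and killed 1 h after administration; serum prolactin measured. Values are means from groups of five animals, expressed as % of vehicle control.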

[5] = Inhibition of sidman avoidance in squirrel monkeys, activity expressed as ED50 mg/kg per orally.; format: functional; conditions: po; summary of the method: as §2
[6] = Extrapyramidal syndrome(EPS) signs in cebus monkeys, activity expressed as MED mg/kg per orally.; format: functional; conditions: po; read-out: MED
Summary of the method: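 Cebus monkeys previously sensitized to haloperidol, observed for dystonic signs after oral dosing. Minimal effective dose determined in at least three animals.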

Rattus norvegicus [7] = assay: Inhibition of self-stimulation in rats, activity expressed as ED50 mg/kg per orally.; format: functional; conditions: po
Summary of the method: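 Oral dosing in rats; suppression of high baseline self-stimulation measured; ED50 given in mg/kg.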

Rattus norvegicus [8] = assay: Effect on serum prolactin level, activity expressed as percent control at 27.0 mg/kg per orally.; format: functional; summary of the method: as §3
Rattus norvegicus [9] = assay: Effect on serum prolactin level, activity expressed as percent control at 23.7 and 27.0 mg/kg per orally.; format: functional; summary of the method: as §3
[10] = target: alpha-1 adrenergic receptor (Rattus norvegicus); assay: Affinity for displacement of [3H]WB-4101 labeled alpha-1 adrenergic receptor
D(1A) dopamine receptor = D(1A) dopamine receptor (Rattus norvegicus, UniProt P18901); assay: Affinity for displacement of [3H]SCH-23390 labeled Dopamine receptor D1
Summary of the method: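 [3H]SCH23390 binding (D1 label), run by a method from earlier work. IC50 obtained by non-linear regression over four or five concentrations. Reference standard SCH23390 included.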

[11] = target: alpha-2 adrenergic receptor (Rattus norvegicus); assay: Affinity for displacement of [3H]clonidine labeled alpha-2 adrenergic receptor

Chain of D(2) dopamine receptor (P61169 whole entry): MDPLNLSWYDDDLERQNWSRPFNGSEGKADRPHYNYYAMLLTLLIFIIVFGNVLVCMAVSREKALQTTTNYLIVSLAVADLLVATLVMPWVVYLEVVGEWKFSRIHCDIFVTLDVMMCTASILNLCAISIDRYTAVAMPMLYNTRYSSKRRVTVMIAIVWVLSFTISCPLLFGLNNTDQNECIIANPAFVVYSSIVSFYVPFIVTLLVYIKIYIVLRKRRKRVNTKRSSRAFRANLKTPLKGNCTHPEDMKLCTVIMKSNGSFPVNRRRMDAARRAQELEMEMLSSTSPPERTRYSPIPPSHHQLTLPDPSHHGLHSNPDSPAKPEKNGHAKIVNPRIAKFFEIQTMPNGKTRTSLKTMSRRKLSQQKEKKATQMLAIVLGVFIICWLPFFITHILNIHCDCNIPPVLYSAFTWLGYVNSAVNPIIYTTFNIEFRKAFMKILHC
Chain of D(1A) dopamine receptor (P18901 whole entry): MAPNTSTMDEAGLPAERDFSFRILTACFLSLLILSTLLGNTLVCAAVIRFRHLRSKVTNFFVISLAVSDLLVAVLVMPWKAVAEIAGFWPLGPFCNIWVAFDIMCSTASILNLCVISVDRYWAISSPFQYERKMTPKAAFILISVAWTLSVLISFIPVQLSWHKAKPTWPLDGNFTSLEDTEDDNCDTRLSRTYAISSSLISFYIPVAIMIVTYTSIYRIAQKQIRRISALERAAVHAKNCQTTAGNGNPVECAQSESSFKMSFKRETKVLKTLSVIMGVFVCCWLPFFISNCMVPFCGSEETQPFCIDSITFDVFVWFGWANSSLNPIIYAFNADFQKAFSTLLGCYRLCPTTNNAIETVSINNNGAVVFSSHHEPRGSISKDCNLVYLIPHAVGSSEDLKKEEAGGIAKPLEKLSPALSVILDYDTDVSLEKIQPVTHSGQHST

pIC50 (D(2) dopamine receptor)	Structure (SMILES)	ED50 (Mus musculus [1]) [mg/kg]	ED50 (Mus musculus [2]) [mg/kg]	further results
< 5.00	Cc1[nH]n(C)c(=O)c1C(=N)c1ccccc1	13.9	30.2	–
–	Cn1[nH]cc(C(=N)c2cccc(Cl)c2)c1=O	47.8	> 100	–
–	Cc1[nH]n(C)c(=O)c1C(=N)c1ccc(Cl)c(Cl)c1	26.4	> 30	–
< 5.00	Cc1[nH]n(C)c(=O)c1C(=N)c1cccc(F)c1	35.6	63.6	–
–	CCc1[nH]n(C)c(=O)c1C(=N)c1cccc(Cl)c1	60.6	47.6	–
–	Cc1[nH]n(C)c(=O)c1C(=N)c1ccc2ccccc2c1	65.6	> 100	–
–	Cc1[nH]n(C)c(=O)c1C(=N)c1cccc([N+](=O)[O-])c1	38.8	> 100	–
–	COc1ccccc1C(=N)c1c(C)[nH]n(C)c1=O	46.6	87.9	–
–	Cc1ccc(C(=N)c2c(C)[nH]n(C)c2=O)cc1	> 100	> 100	–
< 5.00	Cc1[nH]n(C)c(=O)c1/C(=N/C(=O)C(F)(F)F)c1cccc(Cl)c1	17.9	> 100	–
< 5.00	CCCn1[nH]c(C)c(C(=N)c2cccc(Cl)c2)c1=O	21.5	> 30	–
< 6.00	CC(=O)/N=C(\c1cccc(Cl)c1)c1c(C)[nH]n(C)c1=O	25.1	> 100	–
–	Cc1cccc(C(=N)c2c(C)[nH]n(C)c2=O)c1	33.1	79.3	–
–	CCCn1[nH]c(C)c(C(=N)c2ccccc2)c1=O	11.6	25.2	–
< 5.00	Cc1[nH]n(C)c(=O)c1C(=N)c1ccc(F)cc1	15	> 30	–
–	CSc1ccc2c(c1)N(CCC1CCCCN1C)c1ccccc1S2 (stereo not given) [THIORIDAZINE]	2.9	> 100	ED50 (Rattus norvegicus [3]): 14.4 mg/kg; Control (Rattus norvegicus [4]): 918%; ED50 [5]: 4 mg/kg; minimal effective dose [6]: 2.5 mg/kg; ED50 (Rattus norvegicus [7]): 28.3 mg/kg; Control (Rattus norvegicus [8]): 918%
< 6.00	Cc1[nH]n(C)c(=O)c1/C(=N/C(=O)C(Cl)Cl)c1cccc(Cl)c1	35.5	> 100	–
–	Cc1[nH]n(C)c(=O)c1C(=N)c1cccc(C(F)(F)F)c1	> 30	> 30	–
–	Cc1[nH]n(C)c(=O)c1C(=N)c1ccc(N)cc1	> 100	> 100	–

pIC50 (D(2) dopamine receptor)	Structure (SMILES)	ED50 (Mus musculus [1]) [mg/kg]	ED50 (Mus musculus [2]) [mg/kg]	further results
–	Cn1[nH]cc(C(=N)c2ccccc2)c1=O	49.1	> 100	–
< 5.00	Cc1[nH]n(C)c(=O)c1C(=N)c1cccc(Br)c1	20.5	> 30	–
–	Cc1[nH]n(C)c(=O)c1C(=N)c1cc(Cl)cc(Cl)c1	34.9	> 100	–
–	CCCCn1[nH]c(C)c(C(=N)c2ccccc2)c1=O	48.7	> 100	–
–	Cc1[nH]n(C)c(=O)c1C(=N)c1cccs1	40.5	> 90	–
< 5.00	CCn1[nH]c(C)c(C(=N)c2cccc(Cl)c2)c1=O	16	45.3	–
–	Cc1[nH]n(C)c(=O)c1C(=N)c1ccccc1Cl	31.1	50.8	–
–	Cc1[nH]n(C)c(=O)c1C(=N)c1ccco1	33.6	> 100	–
–	C/N=C(/c1cccc(Cl)c1)c1c(C)[nH]n(C)c1=O	50.5	73.1	–
–	COc1ccc(C(=N)c2c(C)[nH]n(C)c2=O)cc1	> 100	> 100	–
–	CN1CCN(C2=Nc3cc(Cl)ccc3Nc3ccccc32)CC1 [CLOZAPINE]	–	10	–
–	CCCCn1[nH]c(C)c(C(=N)c2cccc(Cl)c2)c1=O	88.3	62.5	–
–	Cc1[nH]n(C)c(=O)c1C(=N)c1ccc(Cl)cc1	18.9	> 56	–
< 5.00	Cc1[nH]n(C)c(=O)c1C(=N)c1cccc(Cl)c1	15.2	> 100	ED50 (Rattus norvegicus [3]): 17 mg/kg; Control (Rattus norvegicus [9]): -25%; pIC50 [10]: < 5.00; pIC50 (D(1A) dopamine receptor): < 5.00; ED50 [5]: 16.3 mg/kg; minimal effective dose [6]: > 100 mg/kg; pIC50 [11]: < 5.00; ED50 (Rattus norvegicus [7]): 23.7 mg/kg
–	Cc1[nH]n(C)c(=O)c1C(=N)c1ccc([N+](=O)[O-])cc1	> 90	> 90	–
< 5.00	Cc1[nH]n(C(C)C)c(=O)c1C(=N)c1cccc(Cl)c1	25	> 30	–
< 5.00	CCn1[nH]c(C)c(C(=N)c2ccccc2)c1=O	11.8	21.5	–
< 5.00	Cc1[nH]n(C)c(=O)c1C(=N)c1ccc(C(F)(F)F)cc1	31.4	> 30	–
